Assay results from article PMC4834983 (Journal of medicinal chemistry, 2015).
“Also recorded” adds a separate entry of the source.

Tests used:
pYStat3 = assay: Immunoblotting of pStat3 in treated U251MG cells; assay type: cell-based, human; conditions: for effect on pStat3 in treated tumor cells: 5 μM, glioma cells, immunoblotting
In short: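 Whole-cell lysates from U251MG cells given test compound at 5 μM for 0–24 h, or at 0–5 μM for 2 h. Immunoblotted for pY705Stat3 and total Stat3, with GAPDH as loading reference.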

Stat3:Stat3 = Stat3:Stat3 (Mus musculus, UniProt P42227); assay: Cell-free EMSA, nuclear extracts pre-incubated with compound, hSIE probe; assay type: biochemical; conditions: 5 μM, 30 min pre-incubation, NIH3T3/v-Src nuclear extracts
[1] = Cysteamine 1H NMR test for Michael acceptor reactivity; assay type: physicochemical; conditions: DMSO-d6, 1H NMR
[2] = system: protein tyrosine phosphatase (PTP)1B; assay: Immunoblotting, U251MG glioma cells; assay type: cell-based, human; conditions: 5 μM
In short: (§1)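 U251MG cells given 5 μM test compound for 0–24 h. Whole-cell lysates of equal total protein immunoblotted for pErk1/2, Erk1/2, pS-Akt, Akt, pJAK2, JAK2, SOCS3 and PTP1B, with β-actin or GAPDH as loading reference.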

pErk1/2MAPK [3] = assay: Immunoblotting, U251MG glioma cells; assay type: cell-based, human; conditions: 5 μM
In short: as §1

G10 cells = assay: Growth of glioma patient-derived xenograft cells in vitro; assay type: cell-based; conditions: Homo sapiens, read-out: inhibitory activity against growth of G10 cells
Stat3 = Stat3 DNA-binding activity/EMSA of nuclear extracts from treated glioma cells; assay type: cell-based, human; conditions: for effect on Stat3 DNA-binding activity in treated tumor cells: 5 μM, glioma cells, EMSA
MCF-7 cells = assay: CyQuant cell proliferation assay; assay type: cell-based; conditions: Homo sapiens, MCF7, 72 h, read-out: IC50 cell proliferation MCF-7
In short: (§2)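 CyQuant DNA-dye proliferation assay on cultured cells after 72 h exposure to test compound. Viability expressed relative to DMSO-treated control cells.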

G22 cells [4] = assay: Growth of glioma patient-derived xenograft cells in vitro; assay type: cell-based; conditions: Homo sapiens, read-out: inhibitory activity against growth of G22 cells
U251MG cells [5] = assay: Scratch assay for migration; assay type: cell-based, human; conditions: 5 μM, 19-h treatment
In short: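 Sub-confluent U251MG monolayers wounded with pipette tips and treated once with test compound (0–5 μM) or DMSO vehicle. Cells allowed to migrate into the denuded area over 19 h, then imaged by microscopy at 10×.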

G12 cells = assay: Growth of glioma patient-derived xenograft cells in vitro; assay type: cell-based; conditions: Homo sapiens, read-out: inhibitory activity against G12 cell growth
[6] = system: suppressors of cytokine signaling (SOCS)3; assay: Immunoblotting, U251MG glioma cells; assay type: cell-based, human; conditions: 5 μM
In short: as §1

NIH3T3 cells [7] = assay: Colony survival assay; assay type: cell-based, mouse; conditions: 5 μM or less
In short: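 Cells seeded as single cells at 250 per well and treated once the next day with test compound (0–5 μM) for 72 h. Grown until large colonies were visible: 1 week for NIH3T3, 2 weeks for U251MG. Colonies stained with crystal violet for 4 h and counted.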

Stat1:Stat1 = target: T1, Stat1:Stat1 (Mus musculus, UniProt P42225); assay: Cell-free EMSA, EGF-stimulated NIH3T3/hEGFR nuclear extracts; assay type: biochemical; conditions: 5 μM, 30 min pre-incubation
T1 sequence (P42225 2-749 limits assumed): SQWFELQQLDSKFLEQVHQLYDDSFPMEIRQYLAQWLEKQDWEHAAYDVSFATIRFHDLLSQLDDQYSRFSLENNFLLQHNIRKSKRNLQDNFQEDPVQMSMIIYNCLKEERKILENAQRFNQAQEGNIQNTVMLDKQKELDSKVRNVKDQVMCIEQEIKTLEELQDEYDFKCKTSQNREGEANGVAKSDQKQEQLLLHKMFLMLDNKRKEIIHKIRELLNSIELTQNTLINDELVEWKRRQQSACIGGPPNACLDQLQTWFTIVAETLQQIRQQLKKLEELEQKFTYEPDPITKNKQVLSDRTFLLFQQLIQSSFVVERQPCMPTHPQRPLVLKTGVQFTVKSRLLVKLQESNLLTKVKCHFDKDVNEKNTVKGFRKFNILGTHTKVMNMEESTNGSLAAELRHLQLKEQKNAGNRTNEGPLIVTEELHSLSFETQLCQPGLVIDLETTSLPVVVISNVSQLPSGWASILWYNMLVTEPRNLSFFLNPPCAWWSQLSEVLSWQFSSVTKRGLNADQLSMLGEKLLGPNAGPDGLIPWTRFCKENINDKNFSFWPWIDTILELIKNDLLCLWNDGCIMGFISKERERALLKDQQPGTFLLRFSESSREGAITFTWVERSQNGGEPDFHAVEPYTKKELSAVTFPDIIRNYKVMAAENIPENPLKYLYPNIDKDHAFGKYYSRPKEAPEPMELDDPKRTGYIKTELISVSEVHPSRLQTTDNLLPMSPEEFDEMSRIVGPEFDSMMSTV
In short: (§3)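 Nuclear extracts from EGF-stimulated NIH3T3/hEGFR fibroblasts, containing active Stat1, Stat3 and Stat5, preincubated with 5 μM test compound for 30 min at room temperature. Then incubated 30 min with 32P-labelled probe before EMSA: hSIE (Stat1/Stat3 binding) or MGFe (bovine β-casein element; Stat1/Stat5 binding). STAT:DNA bands quantified as percent of control.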

G22 cells [8] = assay: 3D spheroid assay; assay type: cell-based, human; conditions: 5 μM, treated once
pErk1/2MAPK [9] = assay: Immunoblotting, EGF-stimulated NIH3T3/hEGFR fibroblasts; assay type: cell-based, mouse; conditions: 5 μM pre-treatment
In short: (§4)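 NIH3T3/hEGFR fibroblasts pretreated with or without 5 μM test compound for 3 h, then stimulated with 1 μg/ml EGF for 12 min. Whole-cell lysates, equal total protein, immunoblotted for pStat1/Stat1, pStat5/Stat5 and pErk1/2/Erk1/2.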

pStat1 = assay: as above; assay type: cell-based, mouse; conditions: 5 μM pre-treatment
In short: as §4

U373MG cells = assay: CyQuant cell proliferation assay; assay type: cell-based; conditions: Homo sapiens, U373 MG, 72 h, read-out: IC50 cell proliferation U373MG
In short: as §2

Stat5:Stat5 = assay: Cell-free EMSA, EGF-stimulated NIH3T3/hEGFR nuclear extracts, MGFe probe; assay type: biochemical, mouse; conditions: 5 μM, 30 min pre-incubation
In short: as §3

pStat5 = assay: Immunoblotting, EGF-stimulated NIH3T3/hEGFR fibroblasts; assay type: cell-based, mouse; conditions: 5 μM pre-treatment
In short: as §4

MDA-MB-231 cells = assay: CyQuant cell proliferation assay; assay type: cell-based, human; conditions: Homo sapiens, MDA-MB-231, 72 h, read-out: IC50 cell proliferation MDA-MB-231
In short: as §2

pS-Akt = assay: Immunoblotting, U251MG glioma cells; assay type: cell-based, human; conditions: 5 μM
In short: as §1

pStat3 = assay: Immunoblotting of pStat3 in patient-derived xenograft cells; assay type: cell-based, human; conditions: 5 μM, 3 h
In short: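 Glioma patient-derived xenograft G22 cells (DMEM, 5–10% heat-inactivated FBS) given 5 μM test compound for 0–24 h. Whole-cell lysates immunoblotted for pStat3 and Stat3, with GAPDH as loading reference.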

SF295 cells = assay: CyQuant cell proliferation assay; assay type: cell-based; conditions: Homo sapiens, SF-295, 72 h, read-out: IC50 cell proliferation SF295
In short: as §2

U251MG cells [10] = assay: Immunofluorescence staining/confocal microscopy of mitosis; assay type: cell-based, human; conditions: 15 h treatment
In short: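 U251MG cells on coverslips synchronised by double thymidine block (2 mM) and released for 9 h. Then given DMSO, 100 nM paclitaxel or 8 μM test compound for 15 h. Fixed in 4% paraformaldehyde, permeabilised with 0.1% digitonin and blocked in 0.2% BSA. Stained with anti-β-tubulin (1:350) and anti-MAP1B (1:300) for 1 h at room temperature, then fluorescent secondaries and DAPI; confocal imaging.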

U251MG cells [11] = assay: CyQuant cell proliferation assay; assay type: cell-based, human
In short: as §2

NIH3T3 cells [12] = assay: CyQuant cell proliferation assay; assay type: cell-based, mouse; conditions: 5 μM
In short: as §2

U251MG cells [13] = assay: Apoptosis by PARP or caspase cleavage; assay type: cell-based, human; conditions: 24 or 48 h

Stat3:Stat3, sequence (P42227 2-770 limits assumed): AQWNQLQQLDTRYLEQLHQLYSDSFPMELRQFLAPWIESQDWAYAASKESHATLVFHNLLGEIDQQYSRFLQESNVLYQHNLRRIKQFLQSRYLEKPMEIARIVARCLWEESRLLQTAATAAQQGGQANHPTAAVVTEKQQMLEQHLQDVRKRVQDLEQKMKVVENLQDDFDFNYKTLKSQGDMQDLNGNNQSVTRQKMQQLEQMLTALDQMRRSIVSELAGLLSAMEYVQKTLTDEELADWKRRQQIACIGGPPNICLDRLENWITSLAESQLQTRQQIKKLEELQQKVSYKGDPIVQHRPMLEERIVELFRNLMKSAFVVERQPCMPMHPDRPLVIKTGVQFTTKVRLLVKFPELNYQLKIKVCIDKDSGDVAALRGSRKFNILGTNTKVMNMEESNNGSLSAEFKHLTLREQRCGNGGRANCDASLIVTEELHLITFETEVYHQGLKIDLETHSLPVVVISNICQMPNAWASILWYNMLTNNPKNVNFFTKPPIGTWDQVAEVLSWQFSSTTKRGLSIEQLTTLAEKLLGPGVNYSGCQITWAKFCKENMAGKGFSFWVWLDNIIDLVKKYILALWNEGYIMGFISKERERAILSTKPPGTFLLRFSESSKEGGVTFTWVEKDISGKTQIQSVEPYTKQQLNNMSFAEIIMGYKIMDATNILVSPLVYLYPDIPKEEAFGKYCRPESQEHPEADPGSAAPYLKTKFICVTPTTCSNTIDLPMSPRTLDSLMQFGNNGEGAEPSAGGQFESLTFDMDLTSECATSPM

C=C(C)C(=O)O[C@H]1C[C@@H](C)[C@]2(OC)CC[C@](C)(/C=C3/OC(=O)C(COC(C)=O)=C31)O2 [Compound 9]
effect on pStat3 in treated tumor cells (pYStat3): little impact | Stat3:Stat3/DNA-binding activity (complexation), cell-free EMSA (Stat3:Stat3): no effect; also recorded: only weakly inhibited | Michael acceptor reaction with cysteamine [1]: indicative of Michael acceptor reactions

C/C=C(\C)C(=O)O[C@H]1C[C@@H](C)[C@]2(OC)CC[C@](C)(/C=C3/OC(=O)C(COC(C)=O)=C31)O2 [Compound 10]
effect on PTP1B levels [2]: no effects | effect on pErk1/2MAPK levels (pErk1/2MAPK [3]): no effects | inhibition at 5 µM (G10 cells): 45 to 60% | effect on Stat3 DNA-binding activity in treated tumor cells (Stat3): strongly inhibited | IC50 (MCF-7 cells): 4.8 to 9.6 µM | inhibition at 5 µM (G22 cells [4]): 45 to 60% | migration into the denuded area (U251MG cells [5]): slowed migration | inhibition at 5 µM (G12 cells): 25 to 35% | effect on pStat3 in treated tumor cells (pYStat3): strongly inhibited | effect on SOCS3 levels [6]: no effects | effects on NIH3T3 colony numbers (NIH3T3 cells [7]): moderate or none | effect on Stat1:Stat1 activity, cell-free EMSA (Stat1:Stat1): weak effects | 3D spheroid growth (G22 cells [8]): modest | effect on EGF-stimulated pErk1/2MAPK levels (pErk1/2MAPK [9]): no effect | effect on EGF-stimulated pStat1 levels (pStat1): no effect | IC50 (U373MG cells): 6.6 to 8.2 µM | Stat3:Stat3/DNA-binding activity (complexation), cell-free EMSA (Stat3:Stat3): diminished | effect on Stat5:Stat5 activity, cell-free EMSA (Stat5:Stat5): weak effects | effect on EGF-stimulated pStat5 levels (pStat5): no effect | Michael acceptor reaction with cysteamine [1]: Michael acceptor reactions have occurred | IC50 (MDA-MB-231 cells): 5.2 to 9.1 µM | effect on pS-Akt levels (pS-Akt): no effects | effect on Phospho-Stat3 in G22 cells (pStat3): moderate inhibition | IC50 (SF295 cells): 7.4 to 18.3 µM

CC(=O)OCC1=C2/C(=C\[C@@]3(C)CC[C@](O)(O3)[C@H](C)C[C@@H]2O)OC1=O [Compound 11]
effect on Stat3 DNA-binding activity in treated tumor cells (Stat3): weak effect | effect on pStat3 in treated tumor cells (pYStat3): weak effect | effect on Stat1:Stat1 activity, cell-free EMSA (Stat1:Stat1): weak effects | Stat3:Stat3/DNA-binding activity (complexation), cell-free EMSA (Stat3:Stat3): diminished | effect on Stat5:Stat5 activity, cell-free EMSA (Stat5:Stat5): weak effects | chromatid structures and sister-chromatids segregation (mitosis) (U251MG cells [10]): minimal effect

C/C=C(/C)C(=O)O[C@H]1C[C@@H](C)[C@]2(O)CC[C@](C)(/C=C3/OC(=O)C(COC(C)=O)=C31)O2 [Compound 20]
effect on PTP1B levels [2]: no effects | effect on pErk1/2MAPK levels (pErk1/2MAPK [3]): no effects | effect on Stat3 DNA-binding activity in treated tumor cells (Stat3): strongly inhibited | IC50 (MCF-7 cells): 4.8 to 9.6 µM | effect on pStat3 in treated tumor cells (pYStat3): strongly inhibited | effect on SOCS3 levels [6]: no effects | effect on Stat1:Stat1 activity, cell-free EMSA (Stat1:Stat1): weak effects | effect on EGF-stimulated pErk1/2MAPK levels (pErk1/2MAPK [9]): no effect | effect on EGF-stimulated pStat1 levels (pStat1): no effect | IC50 (U373MG cells): 6.6 to 8.2 µM | Stat3:Stat3/DNA-binding activity (complexation), cell-free EMSA (Stat3:Stat3): diminished | effect on Stat5:Stat5 activity, cell-free EMSA (Stat5:Stat5): weak effects | effect on EGF-stimulated pStat5 levels (pStat5): no effect | IC50 (MDA-MB-231 cells): 5.2 to 9.1 µM | effect on pS-Akt levels (pS-Akt): no effects | IC50 (SF295 cells): 7.4 to 18.3 µM

C/C=C(\C)C(=O)OCC1=C2/C(=C\[C@@]3(C)CC[C@](O)(O3)[C@H](C)C[C@@H]2OC(=O)/C(C)=C/C)OC1=O [Compound 38]
effect on Stat3 DNA-binding activity in treated tumor cells (Stat3): suppressed | IC50 (Stat3; Homo sapiens, U-251, read-out: IC50 Stat3 DNA-binding activity in treated cells): 0.5 to 2.5 µM | effect on pStat3 in treated tumor cells (pYStat3): suppressed | Stat3:Stat3/DNA-binding activity (complexation), cell-free EMSA (Stat3:Stat3): diminished | activity against U251MG cell growth (U251MG cells [11]; 5 μM): retained or improved the inhibitory potency | effect on NIH3T3 growth (NIH3T3 cells [12]): inhibited NIH3T3 growth

C=C1C(=O)O[C@@H]2/C=C(\C)CC/C=C(\C)CC[C@@H]12 [costunolide, reference compound]
Stat3 activity in tumor cells, control compounds (pYStat3; Fig. S5E(ii)): did not inhibit | Michael acceptor reaction with cysteamine [1]: formation of diastereomeric Michael adduct mixtures | cell growth activity, control compounds (U251MG cells [11]; panel of cell lines, Fig. S5E(i)): poorly-active or non-specific in activity

CC(=O)O[C@H]1C(=O)[C@@]2(C)[C@H]([C@H](OC(=O)c3ccccc3)[C@]3(O)C[C@H](OC(=O)[C@H](O)[C@@H](NC(=O)c4ccccc4)c4ccccc4)C(C)=C1C3(C)C)[C@]1(OC(C)=O)CO[C@@H]1C[C@@H]2O [paclitaxel, reference compound]
apoptosis measured by PARP or caspase cleavage (U251MG cells [13]): induced apoptosis | chromatid structures and sister-chromatids segregation (mitosis) (U251MG cells [10]): caused strong defects

CN[C@@H]1C[C@H]2O[C@@](C)([C@@H]1OC)n1c3ccccc3c3c4c(c5c6ccccc6n2c5c31)C(=O)NC4 [staurosporine]
apoptosis measured by PARP or caspase cleavage (U251MG cells [13]): induced apoptosis
